# Assay outcomes deposited in PubChem by Broad Institute.
# FN deposit inh: fibronectin deposition inhibition. AH1F fibroblasts, Alexa488-fibronectin deposition fluorescence, overnight. inhibition, % at 12.6 µM. 350,000 tested, 0.086% active. AID 743247;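 active means mean inhibition across replicates of 30% or more, regardless of how many single replicates reach that level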;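 further: positive control wells lacked labelled fibronectin entirely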
#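 Measured by – fluorescence 485/525 nm · System – AH1F fibroblast monolayer, labelled fibronectin deposition · Amount – 10000 cells per well · Buffer or medium – serum-reduced DMEM (2% serum) · Doses – single dose, pinned · Also added – fluorescent fibronectin at 24 nM final · Schedule – 1 h cell attachment, overnight exposure to compound and label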
# RAD54 branch: inhibitors of human RAD54 branch migration. RAD54 Holliday junction branch migration, FAM/BHQ fluorescence. inhibition, % at 10.4 µM. 360,000 tested, 0.14% active;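 active means mean normalized replicate activity at least 40 and at least half of replicates scoring 40 or more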;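 further: 0% = median of neutral control wells and 100% = median of positive control wells; inhibitors cause a drop in the FAM fluorescence signal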
# Target sequence (Q92698 whole entry, looked up): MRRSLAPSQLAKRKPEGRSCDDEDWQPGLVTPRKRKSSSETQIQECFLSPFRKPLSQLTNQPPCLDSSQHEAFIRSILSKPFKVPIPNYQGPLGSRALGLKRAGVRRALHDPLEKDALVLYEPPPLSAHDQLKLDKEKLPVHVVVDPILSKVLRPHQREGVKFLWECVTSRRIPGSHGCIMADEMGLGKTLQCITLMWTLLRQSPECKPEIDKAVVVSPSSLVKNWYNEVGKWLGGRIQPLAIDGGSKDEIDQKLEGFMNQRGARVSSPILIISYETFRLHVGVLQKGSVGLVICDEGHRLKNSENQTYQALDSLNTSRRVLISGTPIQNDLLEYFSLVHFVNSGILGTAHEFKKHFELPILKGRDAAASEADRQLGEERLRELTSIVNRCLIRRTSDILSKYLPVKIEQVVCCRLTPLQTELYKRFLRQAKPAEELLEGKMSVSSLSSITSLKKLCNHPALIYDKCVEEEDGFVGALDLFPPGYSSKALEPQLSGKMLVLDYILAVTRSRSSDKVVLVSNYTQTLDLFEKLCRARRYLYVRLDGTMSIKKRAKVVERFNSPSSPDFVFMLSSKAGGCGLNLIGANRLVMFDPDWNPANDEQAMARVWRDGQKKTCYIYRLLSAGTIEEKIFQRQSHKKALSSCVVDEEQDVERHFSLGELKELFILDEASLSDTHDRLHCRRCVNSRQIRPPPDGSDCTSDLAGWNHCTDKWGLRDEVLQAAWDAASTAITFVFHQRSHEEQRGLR
# RAD52 inh: blocks human RAD52 DNA annealing. 360,000 tested, 0.46% active. inhibition, % at 18.7 µM. recombinant RAD52 DNA annealing, FRET fluorescence;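 active means every replicate showing at least 50% inhibition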
# PAX8 inh HTS: PAX8 transcriptional activity inhibition; 360,000 tested, 1.2% active; RMG-I TPO-luciferase reporter, SteadyGlo, 24 h; inhibition, % at 12.6 µM; AID 652154;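 active means mean replicate inhibition at least 60% with every replicate also reaching 60%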;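 further: luciferase light reporting Pax8 driven TPO promoter activity; plate controls were median of neutral control wells for no effect and mitoxantrone controls for full effect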
# An asterisk follows results filed as active; i = inactive; . = no result shown. Sampled rows, rich in hits. Any-hit rate of the full collection: about 1.3%.
SMILES,FN deposit inh,RAD54 branch,RAD52 inh,PAX8 inh HTS
CN(C)c1ccc(C=c2c3cc([N+](=O)[O-])ccc3n3c2cc(-c2ccccc2)[n+]3C)cc1,3,.,100*,114*
COc1ccc(CCNC(=O)C(=O)NN=C2CCCCCCC2)cc1OC,0,-8,-5,-12
N#C/C(=C\c1ccc(OCc2ccc(C(=O)O)cc2)cc1)C(=O)N1CCOCC1,-2,.,-18,87*
CC(C)NC(=O)Nc1ccc2c(c1)C(=O)N([C@H](C)CO)C[C@@H](C)[C@H](CN(C)C(=O)Nc1ccc(C(F)(F)F)cc1)OCCCC[C@H](C)O2,.,-1,-4,-8
CCCCCCCN(C(=O)CCl)c1cccc(C)c1,-6,-12,-5,103*
COc1ccc(NC(=O)c2ccccc2N(Cc2ccccc2)S(C)(=O)=O)c(OC)c1,2,-13,-7,13
O=C(Nc1ccc(NC(=O)c2ccc(Cl)cc2Cl)cc1)c1ccc2c(c1)OCO2,-2,-1,2,-3
CCN(CCO)c1ccc(N=Nc2cc(C)[nH]n2)cc1,-4,.,-26,87*
CO[C@H]1CN(C)C(=O)c2ccc(NC(=O)Nc3cc(Cl)cc(Cl)c3)cc2OC[C@H](C)NC[C@H]1C,15,5,54*,17
COc1ccc(CN(C(=O)CSc2nnc(-c3ccccc3F)o2)c2ccc(F)cc2)cc1,.,-6,.,.
CO[C@@H]1CN(C)C(=O)c2cc(NC(=O)c3nc4ccccc4s3)ccc2OC[C@H](C)NC[C@H]1C,13,14,7,84*
Cc1nn(-c2nc3ccccc3[nH]2)c(=O)c2ccccc12,17,.,-7,105*
O=C(Nc1cccc(NC(=O)c2ccc([N+](=O)[O-])o2)c1)c1ccco1,-7,-4,-3,92*
C[C@@H]1CN([C@H](C)CO)S(=O)(=O)c2ccc(C#CC3CCCC3)cc2O[C@H]1CN(C)Cc1cccnc1,-13,-5,-10,87*
Cc1ccccc1OCC(O)CN1CCN(CCN2C(=O)c3cccc4cccc(c34)C2=O)CC1 (centres undefined),3,.,1,5
Cc1ccc(C)c(N2CCN(S(=O)(=O)c3cn(C)cn3)CC2)c1,-8,-3,-11,-5
CCNC(=S)N1CCN(c2ccccn2)CC1,-17,.,-11,-3
CCCCOc1ccc(NC2=NC3(CCCCC3)N=C(N)N2)cc1,-4,.,.,15
Cc1ccc(S(=O)(=O)N(C)C[C@H]2OCCCC[C@H](C)Oc3ccc(NS(=O)(=O)c4ccc(Cl)cc4)cc3C(=O)N([C@H](C)CO)C[C@@H]2C)cc1,-3,-19,-2,81*
C=C1C(=O)[C@@]23[C@H](O)C[C@@H]4C(C)(C)CC[C@H](O)[C@]4(C)[C@@H]2C[C@H](O)[C@@H]1[C@H]3O,3,-14,-5,97*
C[C@@H]1CN([C@H](C)CO)S(=O)(=O)c2ccc(C#CC3CCCC3)cc2O[C@H]1CN(C)C(=O)Cc1ccncc1,9,3,-32,0
COc1cccc(NC(=O)Nc2ccc3c(c2)C(=O)N(C)C[C@@H](OC)[C@H](C)CN[C@@H](C)CO3)c1,2,11,54*,-6
Cc1ccc(S(=O)(=O)Nc2ccc3c(c2)C(=O)N([C@@H](C)CO)C[C@H](C)[C@@H](CN(C)S(=O)(=O)c2ccc(Cl)cc2)OCCCC[C@H](C)O3)cc1,-7,-8,.,53
O=C(NN=C1CCCCCC1)c1cc(-c2ccccc2)nc2ccccc12,.,1,.,.
O=C(NCc1ccco1)C(c1cccnc1)N(C(=O)Cn1nnc2ccccc21)c1ccccc1 (centres undefined),.,5,.,.
SMILES,FN deposit inh,RAD54 branch,RAD52 inh,PAX8 inh HTS
COc1cccc(-c2nc(N3CCN(c4ccccc4)CC3)c3ccccc3n2)c1O,.,-3,.,.
Cc1cc2[nH]cnc2c([N+](=O)[O-])c1C,-7,.,-10,-4
NC(=O)[C@@H]1[C@H]2C(=O)O[C@H](c3ccccc3)[C@H](c3ccccc3)N2[C@H](c2ccccc2OCCO)[C@@]12C(=O)Nc1ccccc12,.,4,11,84*
CC=Cc1ccc2n(c1=O)C[C@H]1[C@H](CO)[C@@H](C(=O)NC3CCCC3)N(C(=O)C3CCC3)[C@@H]21 (mixture of isomers),-20,.,-12,.
C[C@H](O)C#Cc1ccc2c(c1)O[C@@H](CN(C)Cc1ccc(-c3ccccc3)cc1)[C@H](C)CN([C@@H](C)CO)S2(=O)=O,-26,-1,-33,87*
COc1ccc(C(=O)C2CCCN(Cc3ccc(NC(C)=O)cc3)C2)cc1OC (centres undefined),3,-1,-15,6
COc1ccc(C(CC(=O)N2CCOCC2)c2c(O)cc(OC)cc2OC)cc1 (centres undefined),14,-3,-7,0
COc1ccc(F)cc1-c1cc(NC=O)c2ncc(-c3cc(OC)c(OC)c(OC)c3)n2c1,8,7,-15,90*
COC(=O)c1cc(C(=O)Nc2ccc(S(=O)(=O)NC(C)(C)C)cc2)cc([N+](=O)[O-])c1,-12,.,.,-5
O=C1ON=C(c2ccccc2)/C1=C/c1ccc(OS(=O)(=O)c2ccccc2)cc1,1,.,-27,108*
CN1C(=O)C2(NCCc3c2[nH]c2ccccc32)c2ccccc21 (centres undefined),.,-3,.,.
N=c1c(C(=O)NCCc2ccccc2)cc2c(=O)n3ccccc3nc2n1CCCN1CCOCC1,1,28,45,-12
CCCCOc1ccc(C(C)NC(=O)C2CCCN(S(=O)(=O)CCC)C2)cc1 (centres undefined),33*,4,.,2
Cc1cc(SCc2cccc(Cl)c2)nc(=O)[nH]1,4,2,-13,2
O=C(Nc1cccc(Cl)c1)Nc1csc([N+](=O)[O-])c1,7,-4,1,99*
O=C(/C=C/c1c(Cl)nc2ccccn12)Nc1ccc(F)cc1,-4,.,-9,111*
Cc1cccn2c(=O)c3cc(C(=O)NCCN4CCOCC4)c(=N)n(Cc4ccc(F)cc4)c3nc12,-4,38,44,75*
CCC(=O)N1C[C@H](C)[C@H](OC)CN(C)C(=O)c2cc(NC(=O)Nc3ccccc3)ccc2OC[C@@H]1C,8,-13,19,0
COC(=O)C1=C(C)N(Cc2cccc(C(F)(F)F)c2)C(=NCc2ccc(OC)cc2)NC1c1cccc(Cl)c1 (centres undefined),3,.,-6,37
O=C1c2ccccc2C(=O)N1CSc1nnc(Nc2ccccc2F)s1,5,.,-9,78*
Cc1ccc(S(=O)(=O)N[C@@H]2C=C[C@@H](CC(=O)N3CCC(Cc4ccccc4)CC3)O[C@@H]2CO)cc1,.,1,2,90*
CC1CC=C2C(C#N)=C(N)C(C#N)(C#N)C(c3cccs3)C2C1 (centres undefined),.,-48,.,.
COc1ccc(S(=O)(=O)Nc2cccc3c2O[C@@H](CN(C)S(=O)(=O)c2c(C)noc2C)[C@H](C)CN([C@@H](C)CO)C3=O)cc1,.,3,-6,.
Cc1cc(-n2c(SCC(=O)NCCC3=CCCCC3)nc3n[nH]c(C)c3c2=N)ccc1Cl,-9,3,-7,88*
CCOc1ccc(NC(=O)COc2ccc(C(=O)NCCc3ccccc3)cc2)cc1,6,-15,-2,73*
